Assay results from ChEMBL document CHEMBL3120097, “HCV NS5A replication complex inhibitors. Part 4. Optimization for genotype 1a replicon inhibitory activity” (J Med Chem, 2014).

Experiments:
Hepatitis C virus [1] = assay: Antiviral activity against HCV genotype 2a JFH; assay type: functional, organism-based, Hepacivirus hominis; details: subtype 2a JFH
Hepatitis C virus [2] = assay: Antiviral activity against HCV genotype 1b infected in human HuH7 cells after 72 hrs by FRET assay; assay type: functional, organism-based, Hepacivirus hominis; details: Huh-7, 72 h
Procedure, shortened: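 Replicon cells seeded 10K/well, attached overnight; compounds added with 0.5% v/v DMSO vehicle controls, typically 72 h. Alamar blue read first, then cells PBS-rinsed and lysed with reagent holding 150 mM NaCl and 20 μM final EDANS/DABCYL NS3 protease peptide; kinetic fluorescence 340/490 nm. EC₅₀ = concentration halving background-subtracted FRET signal versus DMSO wells.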

Hepatitis C virus [3] = assay: Antiviral activity against HCV genotype 1a H77c infected in human HuH7 cells after 5 days by ELISA; assay type: functional, organism-based, Hepacivirus hominis; details: Huh-7, 120 h
Procedure, shortened: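 Genotype 1a (H77c) replicon cells, 1.5 × 10⁴/well in DMEM + 10% FBS, attached overnight at 37 °C; serially diluted compounds (in FBS-free DMEM) added, 5 days at 37 °C. Cells dried overnight at 37 °C to fix, Triton-permeabilized, casein-blocked; NS5A antiserum then HRP secondary, chemiluminescent read. Inhibition relative to untreated wells; background set with 500 nM NS3 inhibitor.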

[4] = test system: Bovine viral diarrhea virus 1; assay: Antiviral activity against BVDV infected in bovine MDBK cells after 72 hrs by luciferase reporter gene assay; assay type: functional, organism-based; details: Bovine viral diarrhea virus isolates and strains
[5] = Cytotoxicity against bovine MDBK cells after 3 days by CellTitre-Blue assay; assay type: cell-based, Bos taurus; details: cattle
Hepatitis C virus [6] = assay: Antiviral activity against HCV genotype 4a; assay type: functional, organism-based, Hepacivirus hominis
[7] = Cytotoxicity against human Huh7.5 cells; assay type: cell-based, Huh-7
Hepatitis C virus [8] = assay: Antiviral activity against HCV genotype 1a H77c infected in human HuH7 cells after 3 days by luciferase reporter gene assay; assay type: functional, organism-based, Hepacivirus hominis; details: Huh-7, 72 h
Procedure, shortened: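 Titrated compounds in 384-well plates seeded with replicon cells, 2.4 × 10³/well in DMEM with 4% FCS, final DMSO 0.5% v/v; 3 days at 37 °C. Renilla luciferase read with EnduRen substrate at […] final after ≥1 h at 37 °C; EC₅₀ from four-parameter logistic fit.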

Structure (SMILES) | EC50 (Hepatitis C virus [1]) [nM] | EC50 (Hepatitis C virus [2]) [nM] | EC50 (Hepatitis C virus [3]) [nM] | EC50 [4] [µM] | CC50 at 72 h [5] [µM] | EC50 (Hepatitis C virus [6]) [nM] | CC50 [7] [µM] | EC50 (Hepatitis C virus [8]) [nM]
COc1cccc2c(C(=O)N3CCC[C@H]3C(=O)Nc3ccc(/C=C/c4ccc(NC(=O)[C@@H]5CCCN5C(=O)c5nc(Cl)cc6c(OC)cccc56)cc4)cc3)nc(Cl)cc12 | 2.2 | 7 | 37 | > 10 | > 10 | > 1000 | > 10 | 
CCc1ccnc(C(=O)N2CCC[C@H]2C(=O)Nc2ccc(/C=C/c3ccc(NC(=O)[C@@H]4CCCN4C(=O)c4cc(CC)ccn4)cc3)cc2)c1 |  | 390 | 4100 | > 5 | > 10 |  |  | 
COc1cccc2c(C(=O)N3CCC[C@H]3C(=O)Nc3ccc(-c4cnc(-c5ccc(NC(=O)[C@@H]6CCCN6C(=O)c6nc(Cl)cc7c(OC)cccc67)cc5)o4)cc3)nc(Cl)cc12 |  | 34 |  | > 10 | > 10 |  |  | 52
O=C(Nc1ccc(/C=C/c2ccc(NC(=O)[C@@H]3CCCN3C(=O)c3cccc4ccccc34)cc2)cc1)[C@@H]1CCCN1C(=O)c1cccc2ccccc12 |  | 1600 | > 10000 | > 5 | > 10 |  |  | 
COc1cccc2nc(C(=O)N3CCC[C@H]3C(=O)Nc3ccc(/C=C/c4ccc(NC(=O)[C@@H]5CCCN5C(=O)c5ccc6c(OC)cccc6n5)cc4)cc3)ccc12 |  | 971 | > 10000 | > 10 | > 10 |  |  | 
C=Cc1ccccc1C(=O)N1CCC[C@H]1C(=O)Nc1ccc(/C=C/c2ccc(NC(=O)[C@@H]3CCCN3C(=O)c3ccccc3C=C)cc2)cc1 |  | 1200 | 1100 | > 5 | > 10 |  |  | 
O=C(Nc1ccc(/C=C/c2ccc(NC(=O)[C@@H]3CCCN3C(=O)c3nccc4ccccc34)cc2)cc1)[C@@H]1CCCN1C(=O)c1nccc2ccccc12 |  |  | 390 | 6.4 | > 10 |  |  | 
O=C(Nc1ccc(/C=C/c2ccc(NC(=O)[C@@H]3CCCN3C(=O)c3cncc4ccccc34)cc2)cc1)[C@@H]1CCCN1C(=O)c1cncc2ccccc12 |  | 140 | 1400 | 0.042 | > 10 |  |  | 
Cc1cc2ccccc2c(C(=O)N2CCC[C@H]2C(=O)Nc2ccc(/C=C/c3ccc(NC(=O)[C@@H]4CCCN4C(=O)c4nc(C)cc5ccccc45)cc3)cc2)n1 |  | 6 | 329 | > 10 | > 10 |  |  | 
O=C(Nc1ccc(-c2cc(-c3ccc(NC(=O)[C@@H]4CCCN4C(=O)Cc4ccccc4)cc3)[nH]n2)cc1)[C@@H]1CCCN1C(=O)Cc1ccccc1 |  | 4.8 |  | > 10 | > 10 |  |  | 1370
C=Cc1cccnc1C(=O)N1CCC[C@H]1C(=O)Nc1ccc(/C=C/c2ccc(NC(=O)[C@@H]3CCCN3C(=O)c3ncccc3C=C)cc2)cc1 |  | 320 | 3500 | > 5 | > 10 |  |  | 
COc1cccc2c(C(=O)N3CCC[C@H]3C(=O)Nc3ccc(/C=C/c4ccc(NC(=O)[C@@H]5CCCN5C(=O)c5nccc6c(OC)cccc56)cc4)cc3)nccc12 |  | 215 | 175 | > 10 | > 10 |  |  | 
O=C(Nc1ccc(/C=C/c2ccc(NC(=O)[C@@H]3CCCN3C(=O)c3ncnc4ccccc34)cc2)cc1)[C@@H]1CCCN1C(=O)c1ncnc2ccccc12 |  | 2300 | 910 | > 5 | > 10 |  |  | 
O=C(Nc1ccc(/C=C/c2ccc(NC(=O)[C@@H]3CCCN3C(=O)c3nccc4c(Cl)cccc34)cc2)cc1)[C@@H]1CCCN1C(=O)c1nccc2c(Cl)cccc12 |  | 139 | 255 | > 10 | > 10 |  |  | 
O=C(Nc1ccc(/C=C/c2ccc(NC(=O)[C@@H]3CCCN3C(=O)c3nc(Cl)cc4c(F)cccc34)cc2)cc1)[C@@H]1CCCN1C(=O)c1nc(Cl)cc2c(F)cccc12 |  | 18 | 42 | > 10 | > 10 |  |  | 
O=C(Nc1ccc(/C=C/c2ccc(NC(=O)[C@@H]3CCCN3C(=O)c3nc(F)cc4ccccc34)cc2)cc1)[C@@H]1CCCN1C(=O)c1nc(F)cc2ccccc12 |  | 27 | 70 | > 10 | > 10 |  |  | 
CCc1cccnc1C(=O)N1CCC[C@H]1C(=O)Nc1ccc(/C=C/c2ccc(NC(=O)[C@@H]3CCCN3C(=O)c3ncccc3CC)cc2)cc1 |  | 46 | 720 | 3.1 | > 10 |  |  | 
O=C(Nc1ccc(C#Cc2ccc(NC(=O)[C@@H]3CCCN3C(=O)Cc3ccccc3)cc2)cc1)[C@@H]1CCCN1C(=O)Cc1ccccc1 |  |  |  | > 10 | > 10 |  |  | > 10000

Structure (SMILES) | EC50 (Hepatitis C virus [1]) [nM] | EC50 (Hepatitis C virus [2]) [nM] | EC50 (Hepatitis C virus [3]) [nM] | EC50 [4] [µM] | CC50 at 72 h [5] [µM] | EC50 (Hepatitis C virus [6]) [nM] | CC50 [7] [µM] | EC50 (Hepatitis C virus [8]) [nM]
O=C(Nc1ccc(/C=C/c2ccc(NC(=O)[C@@H]3CCCN3C(=O)c3nncc4ccccc34)cc2)cc1)[C@@H]1CCCN1C(=O)c1nncc2ccccc12 |  | 30 | 1000 | > 5 | > 10 |  |  | 
O=C(Nc1ccc(/C=C/c2ccc(NC(=O)[C@@H]3CCCN3C(=O)c3nccc4cc(Cl)ccc34)cc2)cc1)[C@@H]1CCCN1C(=O)c1nccc2cc(Cl)ccc12 |  | 110 | 761 | 2.1 | > 10 |  |  | 
COc1cccc2c(C(=O)N3CCC[C@H]3C(=O)Nc3ccc(-c4cc(-c5ccc(NC(=O)[C@@H]6CCCN6C(=O)c6nc(Cl)cc7c(OC)cccc67)cc5)[nH]n4)cc3)nc(Cl)cc12 |  | 11 |  | > 10 | > 10 |  |  | 120
O=C(Nc1ccc(-c2cnc(-c3ccc(NC(=O)[C@@H]4CCCN4C(=O)Cc4ccccc4)cc3)o2)cc1)[C@@H]1CCCN1C(=O)Cc1ccccc1 |  |  |  | > 10 | 3.3 |  |  | 1510
CCc1ccccc1C(=O)N1CCC[C@H]1C(=O)Nc1ccc(/C=C/c2ccc(NC(=O)[C@@H]3CCCN3C(=O)c3ccccc3CC)cc2)cc1 |  |  |  | 4.7 | > 10 |  |  | 
COc1cc2ccccc2c(C(=O)N2CCC[C@H]2C(=O)Nc2ccc(/C=C/c3ccc(NC(=O)[C@@H]4CCCN4C(=O)c4nc(OC)cc5ccccc45)cc3)cc2)n1 |  | 32 | > 10000 | > 10 | > 10 |  |  | 
O=C(Nc1ccc(/C=C/c2ccc(NC(=O)[C@@H]3CCCN3C(=O)c3ncc(Cl)c4ccccc34)cc2)cc1)[C@@H]1CCCN1C(=O)c1ncc(Cl)c2ccccc12 |  | 69 | 282 | > 10 | > 10 |  |  | 
O=C(Nc1ccc(/C=C/c2ccc(NC(=O)[C@@H]3CCCN3C(=O)c3nccc4ccc(Cl)cc34)cc2)cc1)[C@@H]1CCCN1C(=O)c1nccc2ccc(Cl)cc12 |  | 36 | > 10000 | > 10 | > 10 |  |  | 
O=C(Nc1ccc(/C=C/c2ccc(NC(=O)[C@@H]3CCCN3C(=O)c3nc(Cl)cc4ccccc34)cc2)cc1)[C@@H]1CCCN1C(=O)c1nc(Cl)cc2ccccc12 |  | 23 | 62 | > 10 | > 10 |  |  | 
O=C(Nc1ccc(/C=C/c2ccc(NC(=O)[C@@H]3CCCN3C(=O)c3ccccc3)cc2)cc1)[C@@H]1CCCN1C(=O)c1ccccc1 |  | 100 |  | > 5 | > 10 |  |  | 6300
O=C(Nc1ccc(/C=C/c2ccc(NC(=O)[C@@H]3CCCN3C(=O)Cc3ccccc3)cc2)cc1)[C@@H]1CCCN1C(=O)Cc1ccccc1 | 79 |  |  | > 5 | > 30 | 157 |  | 
COc1ccc2ccc(C(=O)N3CCC[C@H]3C(=O)Nc3ccc(/C=C/c4ccc(NC(=O)[C@@H]5CCCN5C(=O)c5ccc6ccc(OC)cc6n5)cc4)cc3)nc2c1 |  | 62 | 126 | > 10 | > 10 |  |  | 
O=C(Nc1ccc(/C=C/c2ccc(NC(=O)[C@@H]3CCCN3C(=O)c3ccc4ccccc4n3)cc2)cc1)[C@@H]1CCCN1C(=O)c1ccc2ccccc2n1 |  | 200 | 590 | > 5 | > 10 |  |  | 
O=C(Nc1ccc(/C=C/c2ccc(NC(=O)[C@@H]3CCCN3C(=O)c3nccc4c(F)cccc34)cc2)cc1)[C@@H]1CCCN1C(=O)c1nccc2c(F)cccc12 |  | 42 | 236 | 7.9 | > 10 |  |  | 
O=C(Nc1ccc(/C=C/c2ccc(NC(=O)[C@@H]3CCCN3C(=O)c3ncccc3-c3ccccc3)cc2)cc1)[C@@H]1CCCN1C(=O)c1ncccc1-c1ccccc1 |  | 820 | 2200 | > 5 | > 10 |  |  | 
COc1cccc2c(C(=O)N3CCC[C@H]3C(=O)Nc3ccc(C#Cc4ccc(NC(=O)[C@@H]5CCCN5C(=O)c5nc(Cl)cc6c(OC)cccc56)cc4)cc3)nc(Cl)cc12 |  | 23 |  | > 10 | > 10 |  |  | 18
Cc1cccc2c(C(=O)N3CCC[C@H]3C(=O)Nc3ccc(/C=C/c4ccc(NC(=O)[C@@H]5CCCN5C(=O)c5nccc6c(C)cccc56)cc4)cc3)nccc12 |  | < 5 | > 10000 | > 10 | > 10 |  |  | 
O=C(Nc1ccc(/C=C/c2ccc(NC(=O)[C@@H]3CCCN3C(=O)c3cc(Cl)cc4ccccc34)cc2)cc1)[C@@H]1CCCN1C(=O)c1cc(Cl)cc2ccccc12 |  | 240 | > 10000 | > 10 | > 10 |  |  | 
